Data set [1] deals with A. baumannii ATCC 17978::pROTO2 (NDM-1). The data set can be described thus: Meropenem rescue and MIC, antimicrobial susceptibility test. Type of data set: cell-based, Acinetobacter baumannii. Conditions: rescue concentration at meropenem 2 μg/mL.
The test system of data set [2] is E. coli expressing blaNDM-1. The data set can be described thus: Meropenem rescue concentration, antimicrobial susceptibility test. The data set is classed as cell-based, Escherichia coli. Conditions: rescue concentration at meropenem 2 μg/mL, MHB. The method, boiled down:
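Checkerboard broth microdilution in Mueller–Hinton broth against E. coli carrying the plasmid-borne MBL gene. Meropenem used five 2-fold dilutions and the test compound six 2-fold dilutions, within 0.5–64 μg/mL; the test compound was dissolved in water or 50% methanol. Inoculum was adjusted to OD625 0.08–0.10, then diluted 200-fold. Incubation was 20 h static at 37 °C, read at OD600. RC is the compound concentration restoring susceptibility at meropenem 2 μg/mL. ≥2 replicates.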

In data set [3] the test system is K. pneumoniae ATCC 33495::pGDP2 (NDM-1). The data set can be described thus: Meropenem rescue and MIC, antimicrobial susceptibility test. The data set is classed as cell-based, Klebsiella pneumoniae. Conditions: for RC in MHB, K. pneumoniae ATCC 33495::pGDP2 (NDM-1): rescue concentration at meropenem 2 μg/mL; for MIC: Klebsiella pneumoniae.
The target of the next data set is NDM-1 (Klebsiella pneumoniae, UniProt C7C422). The data set can be described thus: In vitro enzyme inhibition assay, purified recombinant NDM-1. Type of data set: biochemical. The method, boiled down: (§1)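 Purified recombinant enzyme at 4 nM was preincubated 5–10 min at RT with varying inhibitor concentrations. Buffer was 50 mM HEPES pH 7.5, 0.2% DMSO, 1% PEG 4000, with either 10 μM ZnSO4 or no zinc (Chelex-100-treated, 2 h, filtered). Reactions were started with nitrocefin (30 μM final, A490) or meropenem (50 μM final, A300) and followed 60 s. IC50 came from the linear portion of progress curves. Duplicates.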

A short description of data set [4]: Zn2+ affinity by competition with colorimetric PAR assay. Type of data set: binding. Conditions: for Kd: read-out: Kd,Zn2, PAR 100 μM, ZnSO4 10 μM, pH 7.5, 3 h at 25 °C. A digest of the protocol: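 The test compound was titrated into Chelex-100-treated 20 mM HEPES, 100 mM NaCl, pH 7.5, containing PAR 100 μM and ZnSO4 10 μM, then incubated 3 h at 25 °C. Zn2+ displacement from PAR was read as the fall in absorbance at 492 nm. Kd was estimated from the known PAR stability constant at pH 7.4.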

Another data set relates to E. coli BW25113 (WT). The data set can be described thus: Cell penetration / intracellular accumulation assay. Type of data set: cell-based, Escherichia coli. Conditions: 50 μM, wild-type E. coli. A digest of the protocol:
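E. coli BW25113 (wild type) cells were incubated with the test compound at 50 μM (reference chelator at 50 or 100 μM) for 10 min at 37 °C. Cells were spun through ice-cold silicone oil (12,000g, 2 min), resuspended in water and lysed by three freeze–thaw cycles. The debris pellet was extracted with MeOH. Pooled extracts were quantified by UPLC–Q-TOF targeted MS/MS against a calibration curve. Biological and technical triplicates.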

For a further data set, the system named is E. coli. Description: MIC of single agent, antimicrobial susceptibility test. The data set is classed as cell-based. Particulars: Escherichia coli.
A further data set has as its target IMP-7. Description: In vitro enzyme inhibition assay, purified recombinant IMP-7. The data set is classed as biochemical. Particulars: read-out: IC50 IMP-7 - Zn; Zn2+-depleted (Chelex-100-treated) buffer. A digest of the protocol: as §1
In the next data set the target is VIM-2 (Escherichia coli, UniProt Q5U7L7). Description: In vitro enzyme inhibition assay, purified recombinant VIM-2. The data set is classed as biochemical. A digest of the protocol: as §1
Setting [5] is: IC50 NDM-1 + Zn, Zn2+-supplemented (10 μM) buffer.
[6] abbreviates: IC50 NDM-1 - Zn, Zn2+-depleted (Chelex-100-treated) buffer.

Converted amounts (≈) assume the structure as drawn. Like-named read-outs stand apart in the source and are kept apart here.

Usually IC50 stands for the concentration that inhibits the measured activity by half. A word on the Kd: it is the constant that tells how readily two partners part at equilibrium. In general, MIC refers to the least concentration at which growth counts as inhibited.

Chain of NDM-1 (C7C422 29-270, looked up, species assumed): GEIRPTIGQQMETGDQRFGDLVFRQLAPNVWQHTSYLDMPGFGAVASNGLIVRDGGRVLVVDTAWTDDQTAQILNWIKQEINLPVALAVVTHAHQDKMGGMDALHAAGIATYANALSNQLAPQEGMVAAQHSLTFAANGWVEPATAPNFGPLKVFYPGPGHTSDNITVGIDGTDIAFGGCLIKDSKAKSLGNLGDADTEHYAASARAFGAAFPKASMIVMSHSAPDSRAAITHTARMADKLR

In the case of `NC(=O)C[C@H](NC[C@H](NC[C@H](N)C(=O)O)C(=O)O)C(=O)O` [Compound 16, ((S)-2-(((S)-2-Amino-2-carboxyethyl)amino)-2-carboxyethyl)-L-asparagine], the “RC in MHB, A. baumannii ATCC 17978::pROTO2 (NDM-1)” value in data set [1] was 16 μg/mL. The “RC in MHB, NDM-1” value in [2] turned out to be 16 µg/mL. In addition, the “RC in MHB, K. pneumoniae ATCC 33495::pGDP2 (NDM-1)” value in data set [3] was determined as 32 μg/mL. Also, the figures for the IC50 on NDM-1 (setting [5]) and on NDM-1 (setting [6]) were 18.3 ± 0.7 µM and > 1000 µM, respectively. Moreover, the dissociation constant Kd in data set [4] is 0.001 ± 0.0001 µM.
`N[C@@H](CN[C@@H](CN[C@@H](Cc1ccc(O)cc1)C(=O)O)C(=O)O)C(=O)O` [Compound 20, (S)-2-Amino-3-(((S)-1-carboxy-2-(((S)-1-carboxy-2-(4-hydroxyphenyl)ethyl)amino)ethyl)amino)propanoic Acid]: the “RC in MHB, A. baumannii ATCC 17978::pROTO2 (NDM-1)” value in data set [1] was 32 μg/mL. Moreover, the “RC in MHB, NDM-1” value in data set [2] was 16 µg/mL. Also, in data set [3], the “RC in MHB, K. pneumoniae ATCC 33495::pGDP2 (NDM-1)” value came to 64 μg/mL. The IC50 on NDM-1 (setting [5]) came to 38 ± 1.8 µM; at NDM-1 (setting [6]), 172 ± 1.5 µM. The Kd in data set [4] worked out at 0.00064 ± 0.00017 µM.
For the compound `C[C@@H](O)[C@H]1C(=O)N2C(C(=O)O)=C(S[C@@H]3CN[C@H](C(=O)N(C)C)C3)[C@H](C)[C@H]12` [meropenem, reference compound], the intracellular accumulation in the data set on E. coli BW25113 (WT) (10 min 37 °C) was determined as 43.9 nmol/10^12 CFU. Also, the minimal inhibitory concentration (MIC) was 64 µg/mL in the data set on E. coli (read-out: MIC of meropenem against resistant E. coli) and 16 to 32 µg/mL (≈ 41.7 to 83.4 µM) in data set [3] (ATCC33495, read-out: Meropenem MIC (Table 3 footnote b)).
On to `N[C@@H](CN[C@@H](CN[C@@H](CC(=O)O)C(=O)O)C(=O)O)CSc1ccc(O)cc1` [Compound 6, ((S)-2-(((S)-2-Amino-3-((4-hydroxyphenyl)thio)propyl)amino)-2-carboxyethyl)-L-aspartic Acid], for which the 50% inhibitory concentration (IC50) on IMP-7 was > 500 µM; at VIM-2, 183 ± 10 µM; on NDM-1 (setting [5]), 54 ± 4.1 µM; on NDM-1 (setting [6]), > 500 µM. The “RC in MHB, A. baumannii ATCC 17978::pROTO2 (NDM-1)” value in data set [1] is listed as 8 μg/mL. Further, the “RC in MHB, NDM-1” value in data set [2] turned out to be 8 µg/mL. Moreover, the “intracellular accumulation increase relative to AMA” value with E. coli BW25113 (WT) turned out to be 4.5 fold. Also, the “RC in MHB, K. pneumoniae ATCC 33495::pGDP2 (NDM-1)” value in [3] was determined as 16 μg/mL. For the same compound, in [4], the Kd turned out to be 0.0078 ± 0.0034 µM.
Consider `CC(C)(S)C(NC[C@H](NC[C@H](N)C(=O)O)C(=O)O)C(=O)O` (stereo in doubt) [Compound 15, (S)-2-(((S)-2-(((S)-2-Amino-2-carboxyethyl)amino)-2-carboxyethyl)amino)-3-mercapto-3-methylbutanoic Acid], for which the half-inhibitory concentration (IC50) is > 500 µM on IMP-7, 361 ± 29 µM at VIM-2, 56.1 ± 2.5 µM at NDM-1 (setting [5]) and 98.6 ± 4 µM at NDM-1 (setting [6]). For the same compound, the “RC in MHB, NDM-1” value in [2] came out at 32 µg/mL. Also, the minimal inhibitory concentration (MIC) in the data set on E. coli (read-out: MIC (antimicrobial activity)) was 64 µg/mL; in data set [3] (ATCC33495, read-out: MIC of compound (Table 3 footnote c)), 16 to 32 µg/mL. For the same compound, the Kd in data set [4] is 0.0023 ± 0.0004 µM.
On to `N[C@@H](CN[C@@H](CN[C@@H](Cc1c[nH]cn1)C(=O)O)C(=O)O)C(=O)O` [Compound 10, (S)-2-Amino-3-(((S)-1-carboxy-2-(((S)-1-carboxy-2-(1H-imidazol-4-yl)ethyl)amino)ethyl)amino)propanoic Acid], for which the IC50 was > 500 µM on IMP-7, 136 ± 5 µM at VIM-2, 21.7 ± 3.9 µM on NDM-1 (setting [5]) and 173 ± 3.9 µM on NDM-1 (setting [6]). Moreover, in [1], the “RC in MHB, A. baumannii ATCC 17978::pROTO2 (NDM-1)” value is on record as 4–8 μg/mL. The “RC in MHB, NDM-1” value in data set [2] stood at 8 µg/mL. In addition, the “RC in MHB, K. pneumoniae ATCC 33495::pGDP2 (NDM-1)” value in [3] was 8 μg/mL. Also, in data set [4] (outside the detection range of the assay, estimated), the “Zn2+ affinity (in words)” value is “subpicomolar or lower”.
Consider `N[C@@H](CN[C@@H](CN[C@@H](CC(=O)O)C(=O)O)C(=O)O)CSc1ccccc1` [Compound 4], for which the IC50 at IMP-7 was 32 ± 3.1 µM; at VIM-2, 246 ± 23 µM; at NDM-1 (setting [5]), 12.5 ± 0.8 µM; on NDM-1 (setting [6]) it was 150 ± 16 µM. Further, the “RC in MHB, A. baumannii ATCC 17978::pROTO2 (NDM-1)” value in data set [1] turned out to be 8 μg/mL. The “RC in MHB, NDM-1” value in data set [2] was 8 µg/mL. Also, in the data set with E. coli BW25113 (WT), the “intracellular accumulation increase relative to AMA” value amounted to 1.5 fold. Besides, the “RC in MHB, K. pneumoniae ATCC 33495::pGDP2 (NDM-1)” value in data set [3] was 8 μg/mL. Moreover, the Kd in data set [4] was determined as 0.0004 ± 7e-05 µM.
